One series concerns HIV-1(IIIB). The experiment in a line: Anti-HIV-1 activity. The format is cell-based. To be noted: CEM cells, HIV-1 and HIV-2. The procedure, abridged: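 CEM cells (~3 × 10^5 cells/mL) infected with HIV-1(IIIB) at 100 CCID50 per mL, with dilutions of test compound. Incubated 4–5 days at 37 °C in humidified, CO2-controlled air. Giant (syncytium) cell formation scored under the microscope. EC50 is the concentration that inhibits HIV-induced cytopathic effect by 50%.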

The next series has as its system CEM cells. The experiment in a line: Cytostatic properties in human T-lymphocyte. The format is cell-based. To be noted: concentration required to reduce CEM cell proliferation by 50%. The method in brief: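 Cytostatic assay: (5–7.5) × 104 CEM cells per well with test compound. Cells proliferate 72 h at 37 °C in humidified, CO2-controlled air, then are counted in a Coulter counter. The 50% value is the concentration that inhibits cell proliferation by 50%.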

A further series has as its system Reverse transcriptase. Briefly: Activity against reverse transcriptase. It counts as biochemical. To be noted: data not shown.
Another series deals with HIV-1 (NL4.3). The experiment in a line: Anti-HIV-1 activity. The format is cell-based. The following applies: MT-4 cells.
Series [1] relates to herpes simplex virus type 1 (HSV-1). Briefly: Antiviral activity against HSV-1 in HEL cell cultures. To be noted: at 100 μM. The format is cell-based.
The next series relates to HSV-2. The experiment in a line: Antiviral activity against HSV-2 in HEL cell cultures. It counts as cell-based. The following applies: at 100 μM.
The subject of another series is vaccinia virus. It counts as cell-based.
In series [2] the test system is vesicular stomatitis virus (VSV). It counts as cell-based.
The subject of a further series is Coxsackie virus B4. Briefly: Antiviral activity against Coxsackie virus B4 in HeLa cell cultures. It counts as cell-based. The following applies: at 100 μM.
For series [3], the system named is respiratory syncytial virus (RSV). The experiment in a line: Antiviral activity against RSV in HeLa cell cultures. The format is cell-based. To be noted: at 100 μM.
A further series relates to parainfluenza virus-3. Briefly: Antiviral activity against parainfluenza virus-3 in Vero cell cultures. The format is cell-based. The following applies: at 100 μM.
The test system of another series is reovirus-1. The experiment in a line: Antiviral activity against reovirus-1 in Vero cell cultures. The format is cell-based. The following applies: at 100 μM.
In another series the test system is Sindbis virus. Briefly: Antiviral activity against Sindbis virus in Vero cell cultures. It counts as cell-based. To be noted: at 100 μM.
A further series relates to Punta Toro virus. The experiment in a line: Antiviral activity against Punta Toro virus in Vero cell cultures. To be noted: at 100 μM. The format is cell-based.
The test system of the next series is influenza virus A (H1N1). The format is cell-based.
The subject of another series is influenza virus A (H3N2). It counts as cell-based.
The test system of a further series is influenza virus B. The format is cell-based.
In the next series the test system is feline corona virus. The experiment in a line: Antiviral activity against feline corona virus in CrFK cell cultures. To be noted: at 100 μM. The format is cell-based.
The next series relates to feline herpesvirus. The experiment in a line: Antiviral activity against feline herpesvirus in CrFK cell cultures. It counts as cell-based. The following applies: at 100 μM.

`OC[C@H]1CC(O)C[C@@H]1O` (stereo partly drawn) [Compound 14, (3S,4R)-3-hydroxy-4-hydroxymethyl cyclopentanol]: the “anti-HIV-1 or anti-HIV-2 activity (in words)” value with HIV-1(IIIB) is reported as “not active”.

On to “(1R,2S,3S)-3-(Benzyloxycarbonyl)-2-(benzyloxycarbonylmethyl)cyclopentanol [Compound 13]”, for which, in the series on CEM cells, the CC50 is 94 ± 4.2 µM. In the series on Reverse transcriptase, the “activity against reverse transcriptase” value was “inactive”.

On to “(3S,4R)-3-(Benzyloxycarbonyl)-4-(benzyloxycarbonylmethyl)cyclopentenol [Compound 11]”, for which the “anti-HIV-1 or anti-HIV-2 activity (in words)” value with HIV-1(IIIB) is “not active”. The CC50 in the series on CEM cells stood at 110 ± 4.2 µM.

Turning to `OC[C@H]1[C@H](O)CC[C@@H]1O` [Compound 15, 2-hydroxymethyl-3-hydroxycyclopentanol], the “antiviral activity against HIV-1 and HIV-2 in MT-4 cell cultures (in words)” value (shortened to “antiviral activity”) with HIV-1 (NL4.3) is reported as “confirmed at low micromolar concentrations”. The “activity against herpes simplex virus type 1 (HSV-1)” value in [1] is listed as “did not show any measurable activity”. The “activity against HSV-2” value with HSV-2 is on record as “did not show any measurable activity”. For the same compound, the “activity against vaccinia virus” value in the series on vaccinia virus is “did not show any measurable activity”. The “activity against vesicular stomatitis virus (VSV)” value in [2] is reported as “did not show any measurable activity”. Besides, the “activity against Coxsackie virus B4” value in the series on Coxsackie virus B4 is “did not show any measurable activity”. In addition, the “activity against respiratory syncytial virus (RSV)” value in [3] was “did not show any measurable activity”. For the same compound, the “activity against parainfluenza virus-3” value in the series with parainfluenza virus-3 was “did not show any measurable activity”. Besides, the “activity against reovirus-1” value in the series with reovirus-1 is on record as “did not show any measurable activity”. Besides, the “activity against Sindbis virus” value in the series on Sindbis virus was “did not show any measurable activity”. In addition, in the series on Punta Toro virus, the “activity against Punta Toro virus” value is “did not show any measurable activity”. Further, the “activity against influenza virus A (H1N1)” value in the series on influenza virus A (H1N1) is “did not show any measurable activity”. Moreover, the “activity against influenza virus A (H3N2)” value in the series with influenza virus A (H3N2) was “did not show any measurable activity”. Moreover, in the series with influenza virus B, the “activity against influenza virus B” value is recorded as “did not show any measurable activity”. Besides, in the series on feline corona virus, the “activity against feline corona virus” value was “did not show any measurable activity”. The “activity against feline herpesvirus” value in the series on feline herpesvirus is given as “did not show any measurable activity”. In the series with Reverse transcriptase, the “activity against reverse transcriptase” value was “inactive”.

`CCCCCOC(=O)[C@H](C)NP(=O)(Oc1ccccc1)O[C@@H]1CC[C@H](O)[C@H]1CO` (stereo partly drawn) [Compound 17b, (1R,2R,3S)-3-Hydroxy-2-(hydroxymethyl)cyclopentyl-1-O-phenyl-(pentoxy-L-alaninyl)-phosphate]: the “antiviral activity” value in the series with HIV-1 (NL4.3) is listed as “devoid of any significant antiviral activity”.

Consider `C[C@H](NP(=O)(Oc1cccc2ccccc12)O[C@@H]1CC[C@H](O)[C@H]1CO)C(=O)OCC(C)(C)C` (stereo partly drawn) [Compound 17a, (1R,2R,3S)-3-Hydroxy-2-(hydroxymethyl)cyclopentyl-1-O-naphthyl-(neopentyl-L-alaninyl)-phosphate], for which the “antiviral activity” value in the series on HIV-1 (NL4.3) is reported as “devoid of any significant antiviral activity”.

For the origin of these results see PMC7127161 (Bioorganic & Medicinal Chemistry, 2014).
